Several values for one entry are separate records, joined by “and”; a condition that tells them apart may be missing. Equal entries are not always repeated.
Legend:
rat = assay: concentration in blood after dosing
human [1] = assay: concentration in blood after dosing
Method in brief: (§1)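 A PubMed search, classifier screening and manual review identified published in vivo toxicokinetic studies, which together with two structured collections supplied concentration-versus-time and amount-versus-time points. Points were mostly digitised from plot screenshots with WebPlotDigitizer, otherwise copied from tables. Dose, route, subject details and medium were hand-curated from each paper, and sampling and analytical methods are those of the sources, often unreported.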

rabbit = assay: concentration in blood after dosing; conditions: dosed: hexachlorocyclohexane, 25 mg/kg, oral, female
Method in brief: as §1

human [2] = assay: concentration in expired air after dosing; conditions: dosed: methyl tert-butyl ether, 15 mg, oral, male
Method in brief: as §1

human [3] = assay: concentration in blood after dosing; negative times count back from the end of exposure; conditions: dosed: methyl tert-butyl ether, 25 ppm, inhalation, duration: 4 hr, male
Method in brief: as §1

COc1ccccc1N=Nc1c(O)ccc2ccccc12 [Solvent red1]
rat, dosed: Solvent red1, 20 mg/kg, oral, Sprague Dawley
Conditions | concentration in blood [µg/mL]
0.2399 h | 0.122
0.4077 h | 0.341
0.7668 h | 0.99
1.067 h | 0.51
1.606 h | 0.274
2.085 h | 0.139
2.561 h | 0.0905
3.615 h | 0.0464
4.567 h | 0.0158
5.518 h | 0.0103
7.58 h | 0.00835
9.583 h | 0.0046
13.09 h | 0.00434
18.04 h | 0.00127
24.03 h | 0.000824
251 s | 0.00262

Clc1ccccc1 [chlorobenzene]
human [1], dosed: chlorobenzene, 10 ppm, inhalation, duration: 8 hr
Conditions | concentration in blood
8.065 h | 0.182 µg/mL
8.199 h | 0.192 µg/mL and 0.167 µg/mL and 0.1 µg/mL
8.252 h | 0.145 µg/mL
8.284 h | 0.2 µg/mL
8.434 h | 0.12 µg/mL
8.451 h | 0.158 µg/mL
8.532 h | 0.0653 µg/mL
8.536 h | 0.158 µg/mL and 0.14 µg/mL
8.617 h | 0.112 µg/mL
8.633 h | 0.109 µg/mL
8.82 h | 0.107 µg/mL
8.872 h | 0.128 µg/mL and 0.14 µg/mL and 0.0518 µg/mL
9.018 h | 0.102 µg/mL
9.124 h | 0.119 µg/mL
9.201 h | 0.0496 µg/mL and 0.0929 µg/mL
9.205 h | 0.119 µg/mL
9.387 h | 0.0981 µg/mL
9.533 h | 0.0788 µg/mL and 0.0442 µg/mL
9.537 h | 0.108 µg/mL
9.582 h | 0.1 µg/mL
9.87 h | 0.096 µg/mL and 0.0697 µg/mL and 0.0421 µg/mL
10.2 h | 0.0405 µg/mL and 0.0775 µg/mL and 0.0913 µg/mL
10.53 h | 0.0502 µg/mL and 0.0634 µg/mL and 0.0715 µg/mL
10.86 h | 0.0417 µg/mL
10.87 h | 0.0587 µg/mL and 0.0662 µg/mL
11.2 h | 0.0609 µg/mL

CCCCCCCCCC [decane]
rat, dosed: decane, 1200 ppm, inhalation, duration: 4 hr
Conditions | concentration in blood [µg/g]
0.51 h | 0.855
0.5118 h | 1.32
0.5126 h | 1.61
0.5141 h | 0.232
1.018 h | 0.402
1.021 h | 0.836
1.022 h | 1.06
1.023 h | 1.4
2.003 h | 0.669
2.007 h | 0.196
2.01 h | 0.37
2.011 h | 0.451
3.997 h | 0.455
4.002 h | 0.176
4.003 h | 0.21
5.5 min | 4.98
335 s | 6.97
338 s | 8.67

BrCBr [dibromomethane]
rat, dosed: dibromomethane, dermal, duration: 4 hr, male, Fischer-344
Conditions | concentration in blood [µg/mL]
0.4941 h, 500 ppm | 0.965
0.5004 h, 5000 ppm | 8.99
0.5042 h, 10000 ppm | 34.2
0.5051 h, 1000 ppm | 1.17
0.9982 h, 500 ppm | 1.28
0.9999 h, 5000 ppm | 14.7
1.004 h, 10000 ppm | 55.2
1.005 h, 1000 ppm | 2.09
2.005 h, 500 ppm | 1.29
2.007 h, 1000 ppm | 2.72
2.011 h, 10000 ppm | 90.1
2.014 h, 5000 ppm | 30
2.998 h, 1000 ppm | 3.02
2.998 h, 10000 ppm | 120
3 h, 500 ppm | 1.15
3.005 h, 5000 ppm | 38.2
4.005 h, 1000 ppm | 3.13
4.005 h, 10000 ppm | 142
4.007 h, 500 ppm | 1.28
4.017 h, 5000 ppm | 44.9

CCOC(C)(C)C [ethyl tert-butyl ether]
concentration in blood [µM], human [1], dosed: ethyl tert-butyl ether, inhalation, duration: 4 hr
Conditions | 2.045 h | 4.023 h | 4.057 h | 6.068 h | 7.977 h | 9.972 h | 11.98 h | 23.9 h | 61 s | 184 s
4.5 ppm | 0.371 | 0.117 | – | – | – | – | – | – | 1.32 | –
40.6 ppm | 3.35 | – | 1.94 | 1.75 | 0.941 | 1.1 | 0.762 | 0.171 | – | 12

ClC1C(Cl)C(Cl)C(Cl)C(Cl)C1Cl (centres undefined) [hexachlorocyclohexane]
rabbit
Conditions | concentration in blood [µg/mL]
168 h | 9.22
336 h | 12.3
504 h | 18.4
672 h | 24.6
840 h | 33.8
1008 h | 39.9
1176 h | 46.1
1344 h | 52.2
1512 h | 58.4
1680 h | 64.5
1848 h | 70.7
2016 h | 86

COC(C)(C)C [methyl tert-butyl ether]
human [1], dosed: methyl tert-butyl ether, inhalation, duration: 4 hr
Conditions | concentration in blood [µM]
0.01 h, 38.7 ppm | 6.65
2 h, 4.5 ppm | 0.643
2.004 h, 38.7 ppm | 2.1
3.94 h, 4.5 ppm | 0.354
3.996 h, 38.7 ppm | 1.02
6.01 h, 4.5 ppm | 0.174
6.012 h, 38.7 ppm | 0.606
7.951 h, 4.5 ppm | 0.084
8.029 h, 38.7 ppm | 0.395
10.04 h, 38.7 ppm | 0.328
12.06 h, 38.7 ppm | 0.253
22 s, 4.5 ppm | 1.93

human [1], dosed: methyl tert-butyl ether, oral
Conditions | concentration in blood [µM]
0.9725 h, 5 mg | 0.0994
1.015 h, 15 mg | 0.685
1.991 h, 5 mg | 0.0411
2.004 h, 15 mg | 0.276
2.918 h, 15 mg | 0.108
2.982 h, 5 mg | 0.0272
3.947 h, 5 mg | 0.0187
4.008 h, 15 mg | 0.082
5.952 h, 5 mg | 0.0131
5.987 h, 15 mg | 0.0471
7.932 h, 5 mg | 0.0117
7.966 h, 15 mg | 0.0264
9.937 h, 5 mg | 0.0101
9.945 h, 15 mg | 0.0233
12 h, 15 mg | 0.013
12.02 h, 5 mg | 0.00899

Conditions | concentration in blood [µM] | concentration in expired air [µM]
human [2], 0.1656 h | – | 0.077
human [2], 0.3208 h | – | 0.077
human [2], 0.5071 h | – | 0.05141
human [2], 0.6649 h | – | 0.03325
human [2], 0.8305 h | – | 0.02815
human [2], 0.9935 h | – | 0.02117
human [2], 1.508 h | – | 0.01295
human [2], 1.995 h | – | 0.009141
human [2], 2.999 h | – | 0.00625
human [2], 3.99 h | – | 0.002876
human [2], 4.996 h | – | 0.002574
human [2], 5.99 h | – | 0.00141
human [3], 0.2914 h | 7.86 | –
human [3], 0.5342 h | 6.55 | –
human [3], 0.9123 h | 5.51 | –
human [3], 2.155 h | 3.31 | –
human [3], 6.883 h | 0.651 | –
human [3], 20.1 h | 0.04 | –

human [3], during exposure
Conditions | concentration in blood [µM]
-4 h | 0.117
-3.335 h | 6.64
-2.225 h | 7.88
-1.277 h | 9.78
-0.1674 h | 10.6
